Measurements from ChEMBL document CHEMBL5030567, “Macrocyclic Inhibitors of HGF-Activating Serine Proteases Overcome Resistance to Receptor Tyrosine Kinase Inhibitors and Block Lung Cancer Progression” (J Med Chem, 2021).
≈ marks a conversion by molar mass, not a printed value. Calls of active or inactive are those of the source. The calls are words filed in the database; no cut-off is given here. Numbered stars: 1 amine (or outer) side, 2 acyl side, 3 side chain; on linkers, the order of the positions; unused ones are H or OH. Square brackets hold non-standard residues; d marks the D form. Peptide text beside a SMILES is read from it. X1 = N=C(N)NCCC[C@H](N[*:1])C(=O)c1nc2ccc(C(=O)[*:2])cc2s1

How the values were obtained:
NCI-H596 [1] = assay: Antitumor activity against human NCI-H596 cells xenografted in hHGF knock in NSG mouse assessed as tumor growth inhibition at 50 mg/kg, ip administered daily for 25 days; format: functional, organism-based; conditions: time 25.0 day
[2] = Stability in mouse liver microsomes assessed as half life; format: ADME, Microsome
HCC827 [3] = assay: Inhibition of pro-HGF stimulated wound healing in human HCC827 cells preincubated for 30 mins followed by pro-HGF stimulation and measured after 24 hrs by crystal violet staining based assay; format: functional, cell-based
Outline: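 HCC827 monolayers grown to confluence, serum-starved overnight, then scratched. Cells were pre-incubated 30 min with inhibitor (10 µM) and stimulated with HGF or pro-HGF for 24 h. Wells stained with crystal violet to score closure. n=3; one-way ANOVA versus pro-HGF alone.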

HCC827 [4] = assay: Cytotoxicity against human HCC827 cells assessed as reduction in cell viability at 0.1 to 1 uM after 72 hrs in presence of pro-HGF by crystal violet staining based assay; conditions: dose 0.1-1 µM
[5] = target: T1, Suppressor of tumorigenicity 14 protein (Homo sapiens) (UniProt Q9Y5Y6); assay: Inhibition of recombinant human N-terminal met-His6-tagged matriptase catalytic domain (Gly596 to Val855 residues) expressed in Escherichia coli mediated pro-HGF activation preincubated for 30 mins followed by pro-HGF addition and measured after 1 hr by immunoblotting analysis
T1 sequence (whole entry): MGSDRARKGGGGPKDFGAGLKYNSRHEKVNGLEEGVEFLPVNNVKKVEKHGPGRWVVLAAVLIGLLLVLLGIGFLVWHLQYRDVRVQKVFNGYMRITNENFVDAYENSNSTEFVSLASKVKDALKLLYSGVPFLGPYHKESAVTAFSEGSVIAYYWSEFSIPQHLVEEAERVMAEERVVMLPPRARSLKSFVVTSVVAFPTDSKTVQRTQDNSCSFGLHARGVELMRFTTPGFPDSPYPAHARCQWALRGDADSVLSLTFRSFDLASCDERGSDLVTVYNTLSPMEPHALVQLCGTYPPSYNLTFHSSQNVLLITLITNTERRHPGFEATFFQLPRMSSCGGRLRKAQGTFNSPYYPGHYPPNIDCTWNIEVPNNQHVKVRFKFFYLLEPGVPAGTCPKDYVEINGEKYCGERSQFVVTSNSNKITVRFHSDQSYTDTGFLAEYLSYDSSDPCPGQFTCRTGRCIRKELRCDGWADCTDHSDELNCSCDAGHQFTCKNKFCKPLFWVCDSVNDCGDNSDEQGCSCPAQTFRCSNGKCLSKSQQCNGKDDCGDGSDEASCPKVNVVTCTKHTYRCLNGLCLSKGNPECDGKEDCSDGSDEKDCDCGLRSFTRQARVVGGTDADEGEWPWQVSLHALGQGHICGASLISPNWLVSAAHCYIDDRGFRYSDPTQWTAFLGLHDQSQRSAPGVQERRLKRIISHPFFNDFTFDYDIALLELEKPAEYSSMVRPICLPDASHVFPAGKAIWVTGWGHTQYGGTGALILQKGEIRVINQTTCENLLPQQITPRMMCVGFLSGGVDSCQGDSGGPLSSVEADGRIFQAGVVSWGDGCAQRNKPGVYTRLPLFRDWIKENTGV
Outline: (§1)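 Recombinant pro-HGF (10 ng) incubated one hour with matriptase (1 nM), hepsin (10 nM) or HGFA (5 nM), with or without inhibitor. Processing detected by immunoblot with a polyclonal antibody recognizing pro-HGF and the HGF alpha and beta chains; active HGF served as positive control.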

[6] = Stability in human plasma assessed as half life; format: ADME, cell-free
Prothrombin = Prothrombin (Homo sapiens, UniProt P00734); assay: Inhibition of recombinant thrombin (unknown origin) using D-Phe-Pip-Arg-pNA as substrate preincubated for 30 mins followed by substrate addition by chromogenic assay
[7] = Stability in mouse plasma assessed as half life; format: ADME, cell-free
EBC-1 = assay: Cytotoxicity against human EBC-1 cells assessed as reduction in cell viability preincubated with compound and pro-HGF for 24 hrs followed by JNJ-38877605 addition and measured after 48 hrs by CellTiter-Glo assay; format: functional, cell-based; conditions: time 72.0 hrs
Outline: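 EBC-1 cells pre-incubated 24 h with pro-HGF (100 ng/ml) with or without compound (1 µM), then given MET kinase inhibitor JNJ-38877605 (25 nM). Viability read by CellTiter-Glo after 48 h. Means±S.E.M., n=3; one-way ANOVA with Dunnett's test.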

[8] = target: T2, Suppressor of tumorigenicity 14 protein (Homo sapiens, UniProt Q9Y5Y6); assay: Inhibition of recombinant human N-terminal met-His6-tagged matriptase catalytic domain (Gly596 to Val855 residues) expressed in Escherichia coli using Boc-QAR-AMC as substrate preincubated for 30 mins followed by substrate addition by fluorescence based assay
T2 sequence (Q9Y5Y6 whole entry): T1 sequence (whole entry)
Outline: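 Inhibitor in 11-point serial dilution (0-20 µM final, 2% DMSO) pre-incubated 30 min at room temperature with enzyme in TNC buffer (25 mM Tris, 150 mM NaCl, 5 mM CaCl2, 0.01% Triton X-100, pH 8). […] Hepsin activated beforehand 24 h at 37°C. Fluorescence ex 380/em 460 nm kinetic; four-parameter fit of velocities; mean of three experiments.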

[9] = Toxicity in NSG mouse assessed as body weight loss at 20 to 100 mg/kg, ip administered for 7 days; format: organism-based; conditions: in vivo, dose 20-100 mg/kg, time 7 day
HCC827 [10] = assay: Cytotoxicity against human HCC827 cells assessed as reduction in cell viability at 0.1 to 1 uM after 72 hrs by crystal violet staining based assay; conditions: dose 0.1-1 µM
[11] = Plasma protein binding in mouse assessed as unbound fraction; format: ADME, cell-free
Serine protease hepsin = Serine protease hepsin (Homo sapiens, UniProt P05981); assay: Inhibition of recombinant human C-terminal 10-His tagged hepsin (Arg45 to Leu417) expressed in mouse myeloma cells mediated pro-HGF activation preincubated for 30 mins followed by pro-HGF addition and measured after 1 hr by immunoblotting analysis; outline: as §1
Chain of Serine protease hepsin (P05981 1-162 limits assumed): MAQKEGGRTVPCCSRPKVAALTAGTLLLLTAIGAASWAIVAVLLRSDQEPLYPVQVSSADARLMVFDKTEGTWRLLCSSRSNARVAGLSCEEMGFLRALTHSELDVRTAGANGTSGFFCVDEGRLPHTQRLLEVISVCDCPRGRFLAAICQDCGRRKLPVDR
Chain of Serine protease hepsin (P05981 163-417 limits assumed): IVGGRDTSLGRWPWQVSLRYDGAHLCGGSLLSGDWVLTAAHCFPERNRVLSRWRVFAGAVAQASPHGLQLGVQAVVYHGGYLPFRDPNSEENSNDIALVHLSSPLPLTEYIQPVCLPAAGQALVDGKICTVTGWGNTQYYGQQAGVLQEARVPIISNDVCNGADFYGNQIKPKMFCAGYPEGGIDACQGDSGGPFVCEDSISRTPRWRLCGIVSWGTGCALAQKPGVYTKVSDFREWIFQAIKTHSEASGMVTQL

[12] = Acute toxicity in NSG mouse at 20 to 100 mg/kg, ip administered for 7 days; format: organism-based; conditions: in vivo, dose 20-100 mg/kg, time 7 day
[13] = Solubility of compound at pH 7.4; format: physicochemical; conditions: buffer
[14] = Toxicity in NSG mouse at 100 mg/kg, ip administered daily for 7 days; format: organism-based; conditions: in vivo, time 7 day
NCI-H596 [15] = assay: Inhibition of pro-HGF stimulated cell growth in human H596 cells at 10 uM by ELISA; format: functional, cell-based
[16] = Toxicity in hHGF knock in NSG mouse xenografted with human NCI-H596 cells at 50 mg/kg, ip administered daily for 25 days; format: organism-based; conditions: in vivo, 600 h, time 25 day

In the case of CC(=O)N[C@@H](CO)C(=O)N[C@@H](CCCCN)C(=O)N[C@@H](CC(C)C)C(=O)N[C@@H](CCCNC(=N)N)C(=O)c1nc2ccc(C(=O)N[C@H](C(N)=O)C(C)C)cc2s1 (Ac-SKL[X1]V-NH2), the Activity (NCI-H596 [1]) is reported as “Active”, the t1/2 [2] is reported as greater than 2.42 h and the inhibition (HCC827 [3]) is reported as “Active”. The Activity (HCC827 [4]) was “Active”, the inhibition [5] was “Active” and the t1/2 [6] was 2.33 h. For the same compound, the IC50 (Prothrombin) was 9 µM, the t1/2 [7] was 3.07 h and the Activity (EBC-1) was “Active”. For the same compound, the IC50 [8] was 0.021 µM, the Activity [9] was “Non-Toxic” and the Activity (HCC827 [10]) was “inactive”. For the same compound, the fraction unbound [11] was 0.167, the inhibition (Serine protease hepsin) was “Active” and the Activity [12] was “Non-Toxic”. The solubility [13] was 200 µM (≈ 161 µg/mL), the Activity [14] was “Non-Toxic” and the inhibition (NCI-H596 [15]) was “Active”. For the same compound, the Activity [16] was “Non-Toxic”.
